OX1R antag-1 – antagonists of human orexin 1 receptor; O43613; CHO/OX1R cells, Fluo-8 calcium fluorescence, orexin A; inhibition, % at 5 µM; 330,000 compounds, 0.43% hits;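 active = inhibition above its plate's threshold, mean inhibition of all tested compounds on the plate plus 3 SD, cut at about 37% in these data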;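 also: 0% = orexin A challenge wells and 100% = SB-334867-A antagonist wells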
TAAR1 ag – agonists of human TAAR1. Q96RJ0. CHO RD-HGA16 TAAR1, Fluo-8 calcium fluorescence; vehicle wells 0%, saturating PEA agonist 100%. activation, % at 3 µM. 360,000 compounds, 0.99% hits. AID 624467;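 active = activation above the mean activation of all test compounds in the run plus 3 SD, cut at about 38% in these data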
Target sequence (Q96RJ0 whole entry, looked up): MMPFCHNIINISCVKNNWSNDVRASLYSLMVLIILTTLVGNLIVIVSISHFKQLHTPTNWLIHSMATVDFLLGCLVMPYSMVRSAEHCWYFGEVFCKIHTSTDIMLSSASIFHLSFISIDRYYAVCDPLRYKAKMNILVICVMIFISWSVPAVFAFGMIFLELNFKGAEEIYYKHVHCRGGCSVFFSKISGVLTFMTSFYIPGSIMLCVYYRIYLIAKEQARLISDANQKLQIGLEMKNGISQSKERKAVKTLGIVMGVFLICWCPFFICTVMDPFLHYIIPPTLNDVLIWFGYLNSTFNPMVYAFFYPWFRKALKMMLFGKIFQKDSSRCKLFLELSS
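Signal – calcium-sensitive Fluo-8 signal, excitation 470-495, emission 515-575 nm · System – RD-HGA16 (CHO) cells co-expressing Gα16 and hTAAR1 · Incubation – 17-24 h seeding, 75 min 37 °C dye, 30 min RT · Compound dosing – 3 µM single concentration · Repeats – no replicates (n 1)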
OX1R antag-2 – blocks the human orexin 1 receptor. O43613. 330,000 compounds, 1.8% hits. inhibition, % at 6.6 µM. OX1R-expressing cells, FRET antagonist read-out; in the data active = inhibition mostly above about 38%, no sharp cut-off; inactive = mostly below about 40%;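 also: 0% = agonist challenge alone and 100% = reference antagonist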
TAAR1 antag – human TAAR1 antagonism. inhibition, % at 3 µM. Q96RJ0. AID 624466. 360,000 compounds, 1.5% hits. CHO RD-HGA16 TAAR1, Fluo-8 calcium fluorescence, antagonist;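 active = inhibition above a per-plate cutoff, the mean inhibition of test compounds on that plate plus 3 SD, cut at about 49% in these data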;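 also: 0% = DMSO plus EC80 beta-PEA response and 100% = DMSO alone without agonist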
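test system = CHO RD-HGA16 cells bearing hTAAR1 | replication = singlicate | controls = DMSO-only wells and EC80 β-PEA-stimulated wells | reagent = EC80 β-phenethylamine stimulus | read-out basis = percent inhibition of PEA-evoked calcium signal, max/basal emission ratio | schedule = seeding 17-24 h prior, 75-min 37 °C, 30-min RT dye loading | signal = kinetic Fluo-8 calcium fluorescence measurement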
GPR7 antag – antagonists of human GPR7 (neuropeptides B/W receptor 1); GPR7-expressing cells, fluorescence antagonist assay; inhibition, % at 4.4 µM; 290,000 compounds, 1.1% hits; AID 1861; in the data active = inhibition above about 16%, passing the limit was not always enough;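 also: cells stimulated with the agonist NPW; 0% = agonist with vehicle and 100% = vehicle without agonist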
Target sequence (P48145 whole entry, looked up): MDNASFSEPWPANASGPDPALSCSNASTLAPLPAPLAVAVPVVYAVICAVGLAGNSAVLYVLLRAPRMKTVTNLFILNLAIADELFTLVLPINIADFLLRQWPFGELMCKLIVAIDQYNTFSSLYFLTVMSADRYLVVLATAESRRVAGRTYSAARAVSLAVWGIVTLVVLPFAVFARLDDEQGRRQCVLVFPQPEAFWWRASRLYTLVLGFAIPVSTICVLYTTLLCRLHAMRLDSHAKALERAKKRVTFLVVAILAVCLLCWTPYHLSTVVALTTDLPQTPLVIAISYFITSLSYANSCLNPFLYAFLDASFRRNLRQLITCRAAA
CHO parental Ca – counter-screen for OX1R antagonists: effect in parental CHO cells; 330,000 compounds, 0.63% hits; parental CHO-K1, ATP-induced calcium, Fluo-8 fluorescence; AID 463079; inhibition, % at 5.6 µM;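 active = inhibition above that plate's mean sample inhibition plus 3 SD, cut at about 26% in these data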;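 also: 0% = ATP-challenged DMSO wells and 100% = DMSO wells without ATP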
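Assay system: parental CHO cells; Read-out basis: percent inhibition of ATP-evoked calcium rise, normalized to controls; Benchmarks: ATP and no-ATP DMSO wells; Compound dosing: single nominal dose of 5.6 µM per compound; Signal: Fluo-8 calcium dye fluorescence; Also added: ATP as calcium-mobilizing challenge; Repeats: singlicate.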
An asterisk follows results filed as active; nt = no result given. Sampled rows, rich in hits. Any-hit rate of the full collection: about 4.6%.

SMILES	OX1R antag-1	TAAR1 ag	OX1R antag-2	TAAR1 antag	GPR7 antag	CHO parental Ca
N#C/C(=C(/O)CCl)c1nc(-c2ccccc2)cs1	-12	3	20	-6	19*	-22
O=C(NCC(c1ccco1)N1CCCCC1)c1ccc2c(c1)S(=O)(=O)c1ccccc1C2=O (stereo unspecified)	-44	1	63*	-3	5	-28
CC(=O)N1CCN(c2ccccc2NC(=O)COc2cc(C)ccc2C(C)C)CC1	-8	20	37	47	21*	-13
Cc1cc(OCC(=O)Nc2ccncc2)ccc1Cl	3	9	35	-1	12	30*
Oc1ccc(C2=NN(c3ccccc3)C(c3ccc(F)cc3)C2)cc1 (stereo unspecified)	5	2	17	-1	-18	58*
CCCNC(=O)Nc1nc(C(N)c2ccc(OC)cc2)cs1 (stereo unspecified)	nt	1	nt	4	nt	nt
O=C(c1[nH]c(C(F)(F)F)nc1-c1ccccc1)N1CCCCC1	nt	2	nt	-4	nt	nt
O=C1C2C3C=CC(C3)C2C(=O)N1c1ccc(-c2nc(-c3ccccc3)nc3ccccc23)cc1 (stereo unspecified)	nt	1	nt	25	nt	nt
CCc1ccc([C@@H]2CC=C(C(=O)O)[C@H](c3ccc(Cl)cc3)N2S(=O)(=O)c2ccc(C)cc2)cc1	6	9	30	52*	nt	6
CCOc1cc(-c2ccccc2)nc2c1CN(S(=O)(=O)c1ccc(C)cc1)C(c1cccc(Cl)c1)C2 (stereo unspecified)	nt	1	nt	-2	nt	nt
CCN(c1ccccc1)S(=O)(=O)c1ccc(C(=O)N(C)Cc2cccs2)cc1	10	11	13	49*	nt	2
O=[N+]([O-])c1cc(Cl)cc(/C=N/NC(=S)Nc2ccc(S(=O)(=O)N3CCOCC3)cc2)c1O	-12	-2	75*	29	-12	-3
CCOC(=O)C1=CCN(S(=O)(=O)c2ccc(Cl)cc2)C1c1cccc(F)c1 (stereo unspecified)	nt	3	nt	21	nt	nt
CC(=O)c1sc(Nc2cccc3ccccc23)nc1C	-28	-3	14	-25	nt	-10
Cc1ccc(Cn2c(=N)c(C(=O)NCCN3CCOCC3)cc3c(=O)n4ccccc4nc32)cc1	-4	1	54*	-15	-4	-16
O=[N+]([O-])c1ccc2c(OCc3nnc(-c4ccccc4Br)o3)ncnc2c1	-14	3	49*	-12	-2	-15
O=C(CCCCC(=O)NN=Cc1ccccc1O)NN=Cc1ccccc1O	nt	44*	nt	54*	nt	nt
CC1=C/C(=C\C=C(C#N)C#N)N(C)c2ccccc21	44*	20	21	17	7	33*
CCOc1cc(NCc2ccccc2)c2ncn(C(C)C)c2c1	-50	44*	25	-6	nt	-34
CCc1cccc2c(C(=O)COC(=O)c3ccc([N+](=O)[O-])s3)c[nH]c12	4	22	30	42	5	22
COC(=O)C(Cc1ccc(OC(=O)c2ccc(C)cc2)cc1)N1Cc2ccccc2C1=O (stereo unspecified)	24	nt	22	nt	16	44*
CC(C)CC(Nc1ncnc2scc(-c3ccccc3)c12)C(=O)O (stereo unspecified)	-3	2	16	-9	-7	-7
Cc1sc(NC(=O)c2ccco2)c(C(c2cccnc2)N2CCN(CCO)CC2)c1C (stereo unspecified)	-25	2	1	-4	-10	-17
COc1ccc(NC(=O)c2sc3nc(C)nc(N4CCN(c5ccccn5)CC4)c3c2C)cc1Cl	-20	2	15	29	4	-10
C#Cc1cccc(Nc2nc(NC(C)C)nc3ccsc23)c1	nt	2	nt	35	nt	nt
SMILES	OX1R antag-1	TAAR1 ag	OX1R antag-2	TAAR1 antag	GPR7 antag	CHO parental Ca
S=C1Cc2ccccc2N1	nt	43*	nt	3	-11	nt
CS(=O)(=O)N(CC(=O)N1CCCC1)c1cccc(C(F)(F)F)c1	nt	0	nt	-6	nt	nt
CC(=O)Nc1cccc(NC(=O)COC(=O)CO/N=C(\C)c2ccc3c(c2)OCO3)c1	22	3	74*	12	12	-8
Cc1ccc2c(c1)N(CC(=O)NC1CCCC1)C(=O)c1cccnc1O2	-11	6	8	-4	11	-13
CC(=O)Nc1cc(-c2ccccc2)cn2c(-c3ccc(F)cc3)cnc12	nt	6	nt	49*	nt	nt
O=C(Nc1ccc(F)cc1)C1CCN(c2ncnc3c2nc2n3CCCCC2)CC1	-8	0	24	-44	-3	65*
Cn1c(SCC(=O)NC2CCCCC2)nnc1C(F)(F)F	nt	0	nt	-4	nt	nt
C[C@H](CO)N1C[C@H](C)[C@@H](CN(C)C(=O)Nc2ccc3c(c2)OCO3)OCc2cn(nn2)CCCC1=O	nt	0	nt	5	nt	nt
Cc1ccc(C(=O)NCC(=O)OCc2nc3ccsc3c(=O)[nH]2)cc1C	nt	3	nt	-15	nt	nt
CC(C)(C)c1ccc(OCC(=O)N(c2ccccn2)C2CCCCC2)cc1	-17	0	15	-7	5	52*
Fc1ccc(-n2nnnc2-c2cnc(-c3cccs3)nc2C(F)(F)F)cc1	39	16	83*	79*	-15	51*
CC(=O)Nc1ccc(NC(=O)CSc2nnc3ccc(-c4cccnc4)nn23)cc1	-7	0	50*	2	nt	-1
O=C1c2cc(S(=O)(=O)NCCCO)ccc2-c2ccc(S(=O)(=O)NCCCO)cc21	1	10	54*	6	-12	4
O=C(N/C(=C\c1ccc([N+](=O)[O-])cc1)C(=O)N1CCOCC1)c1ccccc1	-10	6	21	-8	-15	-19
CC(Oc1ccc(C#N)cc1)C(=O)N1CC=C(c2ccccc2)CC1 (stereo unspecified)	10	3	18	8	nt	-6
O=C(N/N=C/c1ccccc1F)c1cc2c(ccc3ccccc32)o1	-4	1	32	-23	-15	-14
CC(C)(C)c1ccc(C(=O)N2CCC(=O)N(C(CO)Cc3ccccc3)CC2)cc1 (stereo unspecified)	-21	46*	43	35	24	-10
O=C(CCc1ccccc1)Nc1cccc(NC(=O)CCc2ccccc2)c1	19	19	48*	16	2	-29
N#CC(C#N)=C1c2cc(S(=O)(=O)NCCO)ccc2-c2ccc(S(=O)(=O)NCCO)cc21	-9	0	69*	-26	-1	0
N#Cc1cccc(NC(=O)COC(=O)c2cccc(N3C(=O)c4ccccc4C3=O)c2)c1	-5	8	26	60*	6	-8
Cc1cccc(NS(=O)(=O)c2nnc(NC(=O)c3ccc(C)c(C)c3)s2)c1	23	-2	52*	-1	-2	2
COc1ccc(CNc2ncnc3c2[nH]c2ccccc23)cc1	26	34	52*	40	15	24
C/C(N)=C(/C#N)C(=O)CSc1nnnn1-c1ccccc1	-11	12	12	-5	-10	4

Source: PubChem (The Scripps Research Institute Molecular Screening Center)
